One may read the IC50 as the concentration that inhibits the measured activity by half. The low end stands for greater potency, the high end for weaker potency.

Type in all cases: functional, cell-based
In experiment [1] the test system is HL-60. Description: Cytotoxicity against human HL60 cells after 72 hrs by MTT assay. The conditions noted are these: HL-60, 72 h. A digest of the protocol:
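Cells plated in culture medium in 96-well plates, then treated in triplicate with graded compound concentrations for 72 h at 37 °C. MTT (5 mg/mL solution) added for 4 h, followed by 10% SDS/5% isobutanol/12 mM HCl solubilizer.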
(Tetrazolium dyes change colour on reduction, which living cells bring about.)

Experiment [2] deals with A549. The experiment is described as follows: Cytotoxicity against human A549 cells after 72 hrs by SRB assay. The conditions noted are these: A549, 72 h.
The test system of experiment [3] is Bel-7402. The experiment is described as follows: Cytotoxicity against human Bel7402 cells after 72 hrs by SRB assay. The conditions noted are these: Bel-7402, 72 h. On the technique in general: Sulforhodamine B stains cellular protein and so reports cell mass.

Consider `C=C(C)[C@@]12OC3(c4ccccc4)O[C@@H]1[C@@H]1[C@@H]4O[C@]4(C)[C@@H](O)[C@]4(O)C(=O)C(C)=C[C@H]4[C@@]1(O3)[C@H](C)[C@@H]2OC(=O)c1ccccc1` [TRIGOXYPHIN A], for which the half-inhibitory concentration (IC50) is 0.27 µM in experiment [1], 7.5 µM in experiment [2] and more than 10 µM in experiment [3].

`C=C(C)[C@@]12OC3(c4ccccc4)O[C@@H]1[C@@H]1[C@H](OC(C)=O)[C@@](C)(OC(=O)c4ccccc4)[C@@H](OC(C)=O)[C@@]4(O)[C@@H](C[C@H](C)[C@@H]4OC(C)=O)[C@@]1(O3)[C@H](C)[C@@H]2O` [TRIGOXYPHIN F] registered an IC50 in experiment [3] of more than 10 µM.

As to `C=C(C)[C@@]1(O)[C@@H]2OC3(c4ccccc4)O[C@H]1[C@@H](C)[C@@]1(O3)[C@H]2[C@H](OC(C)=O)[C@](C)(OC(=O)c2ccccc2)[C@@H](OC(C)=O)[C@@]2(O)[C@H]1C[C@H](C)[C@@H]2OC(C)=O` [TRIGOXYPHIN D], the IC50 in experiment [3] was more than 10 µM.

`C=C(C)[C@@]1(OC(C)=O)[C@@H]2OC3(c4ccccc4)O[C@H]1[C@@H](C)[C@@]1(O3)[C@H]2[C@H](OC(C)=O)[C@](C)(OC(=O)c2ccccc2)[C@@H](OC(C)=O)[C@@]2(O)[C@H]1C[C@H](C)[C@@H]2OC(C)=O` [TRIGOXYPHIN E] had a half-inhibitory concentration (IC50) in experiment [3] of more than 10 µM.

Consider `C=C(C)[C@@]12OC3(c4ccccc4)O[C@@H]1[C@@H]1[C@@H]4O[C@]4(C)[C@@H](OC(C)=O)[C@]4(O)C(=O)[C@@H](C)C[C@H]4[C@@]1(O3)[C@H](C)[C@@H]2OC(=O)c1ccccc1` [TRIGOXYPHIN C], for which, in experiment [3], the IC50 is more than 10 µM.

Turning to `COc1cccc2c1C(=O)c1c(O)c3c(c(O)c1C2=O)C[C@@](O)(C(=O)CO)C[C@@H]3O[C@H]1C[C@H](N)[C@H](O)[C@H](C)O1` [DOXORUBICIN], the IC50 worked out at 0.04 µM in experiment [1], 0.17 µM in experiment [2] and 0.12 µM in experiment [3].

The compound `Cc1cc2c(cc1O)C1=CC(=O)[C@@H](O)C(C)(C)C1CC2=O` (some centres undefined) [TRIGOXYPHIN G] yielded an IC50 in experiment [3] of more than 10 µM.

With `C=C(C)[C@@]12OC3(c4ccccc4)O[C@@H]1[C@@H]1[C@@H]4O[C@]4(C)[C@@H](O)[C@]4(O)C(=O)[C@@H](C)C[C@H]4[C@@]1(O3)[C@H](C)[C@@H]2OC(=O)c1ccccc1` [TRIGOXYPHIN B], the values for the IC50 in experiment [1], in experiment [2] and in experiment [3] were 0.49 µM, 4.9 µM and more than 10 µM, respectively.

Values taken from ChEMBL document CHEMBL1177752, “Trigoxyphins A-G: diterpenes from Trigonostemon xyphophylloides” (J Nat Prod, 2010).
